One assay addresses GluN1/GluN2A (Rattus norvegicus, UniProt P35439+Q00959). The experiment in a line: Whole-cell voltage-clamp recordings, HEK293 cells, rapid solution exchange. Type of assay: cell-based. The settings on record: 50 μM glutamate. In short, it runs like this:
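HEK293 cells were plated on poly-D-lysine coverslips about 48 h ahead and calcium-phosphate cotransfected with GluN1, GluN2A and GFP (1:1:1). 200 μM D,L-APV and 200 μM 7-chlorokynurenic acid were added after transfection. Whole-cell recording was done about 24 h later at −60 mV and 23°C on lifted cells with piezo-driven theta-glass exchange.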

Assay [1] has as its system GluN2B-containing NMDA receptors. The settings on record: ref Williams, 1993; cited from earlier work.
The mark [2] stands for this setting: brief application (10 ms) of 1000 μM glycine, antagonist 0.3 μM.

Structures are written as SMILES.

GluN1/GluN2A, sequence (Q00959 23-1464, other chains not shown): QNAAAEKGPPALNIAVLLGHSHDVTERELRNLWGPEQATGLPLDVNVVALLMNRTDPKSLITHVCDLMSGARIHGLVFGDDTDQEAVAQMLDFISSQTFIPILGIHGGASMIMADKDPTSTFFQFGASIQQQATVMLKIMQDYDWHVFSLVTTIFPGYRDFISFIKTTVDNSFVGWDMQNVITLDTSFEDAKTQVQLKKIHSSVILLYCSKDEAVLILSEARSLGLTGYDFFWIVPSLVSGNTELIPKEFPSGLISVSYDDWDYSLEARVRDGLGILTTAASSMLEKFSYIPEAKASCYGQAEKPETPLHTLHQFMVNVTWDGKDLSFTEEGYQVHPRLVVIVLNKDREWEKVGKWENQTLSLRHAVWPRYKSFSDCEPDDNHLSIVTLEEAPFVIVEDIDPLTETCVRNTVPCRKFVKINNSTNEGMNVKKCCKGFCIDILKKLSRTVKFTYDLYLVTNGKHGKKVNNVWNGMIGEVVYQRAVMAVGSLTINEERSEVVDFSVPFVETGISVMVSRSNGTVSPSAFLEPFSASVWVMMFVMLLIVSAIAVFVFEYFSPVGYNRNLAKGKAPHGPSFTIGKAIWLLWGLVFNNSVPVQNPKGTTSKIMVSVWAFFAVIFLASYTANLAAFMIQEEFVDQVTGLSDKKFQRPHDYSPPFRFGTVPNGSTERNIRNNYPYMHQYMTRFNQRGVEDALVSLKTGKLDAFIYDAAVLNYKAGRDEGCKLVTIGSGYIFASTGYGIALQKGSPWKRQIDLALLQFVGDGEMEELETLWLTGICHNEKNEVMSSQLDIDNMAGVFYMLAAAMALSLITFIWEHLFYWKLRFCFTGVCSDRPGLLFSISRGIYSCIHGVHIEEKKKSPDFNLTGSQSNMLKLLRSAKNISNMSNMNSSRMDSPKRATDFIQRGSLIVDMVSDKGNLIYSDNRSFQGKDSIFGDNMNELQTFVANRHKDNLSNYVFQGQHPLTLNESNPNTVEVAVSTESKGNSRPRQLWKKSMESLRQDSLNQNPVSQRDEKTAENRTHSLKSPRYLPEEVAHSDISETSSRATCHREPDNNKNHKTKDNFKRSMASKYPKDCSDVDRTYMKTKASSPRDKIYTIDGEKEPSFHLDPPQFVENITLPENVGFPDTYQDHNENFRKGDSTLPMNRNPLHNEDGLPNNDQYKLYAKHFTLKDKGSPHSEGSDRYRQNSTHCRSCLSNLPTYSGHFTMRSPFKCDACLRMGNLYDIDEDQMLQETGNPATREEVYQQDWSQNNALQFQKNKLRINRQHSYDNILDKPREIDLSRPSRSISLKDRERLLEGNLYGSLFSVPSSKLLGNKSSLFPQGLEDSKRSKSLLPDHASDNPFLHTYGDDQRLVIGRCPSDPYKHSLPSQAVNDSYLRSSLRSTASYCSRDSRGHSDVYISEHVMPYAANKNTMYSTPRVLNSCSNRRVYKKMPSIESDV

Turning to `O=C(O)c1cc(O)c2c(Cl)cc(Cl)cc2n1` [DCKA, 7,5-dichlorokynurenic acid], the “Peak response to a brief glycine application” value at GluN1/GluN2A (0.3 μM, 1 mM glycine 10 ms) is recorded as 43 ± 13 % of control. Also, at GluN1/GluN2A (0.3 μM, brief (10 ms) or long (5 seconds) 1 mM glycine), the “Effect on deactivation time course” value was “did not alter the deactivation time course”.
For the compound `O=C(O)c1cc(O)c2ccc(Cl)cc2n1` [7CKA, 7-chlorokynurenic acid], at GluN1/GluN2A (setting [2]), the “% fast” value is recorded as 34 ± 6%, the τfast was 46 ± 7 ms and the τslow is recorded as 158 ± 10 ms. The “deactivation time constant, mono-exponential fit (τslow)” value on GluN1/GluN2A (long application (5 seconds) of 1000 μM glycine, antagonist 0.3 μM) came out at 128 ± 14 ms.
Regarding `CC(C(O)c1ccc(O)cc1)N1CCC(Cc2ccccc2)CC1` (stereo not shown) [ifenprodil], the “selectivity for GluN2B-containing NMDA receptors” value in assay [1] was “over 500 fold”.

Source of the values: PMC3355950 (The Journal of Neuroscience, 2012).
